Test results published in ChEMBL document CHEMBL4177556, “Novel 5-HT7R antagonists, arylsulfonamide derivatives of (aryloxy)propyl piperidines: Add-on effect to the antidepressant activity of SSRI and DRI, and pro-cognitive profile” (Bioorg Med Chem, 2017).
Blank lines part the entries; values can stand above or below the compound they belong to. Activity calls are given as the source filed them.

Legend:
Homo sapiens = species: Homo sapiens; assay: Selectivity ratio of Ki for human 5-HT1A receptor to Ki for human 5-HT7b receptor
[1] = target: T1, 5-hydroxytryptamine receptor 1A (Homo sapiens, UniProt P08908); assay: Displacement of [3H]-8-OH-DPAT from human 5-HT1A receptor expressed in HEK293 or CHO-K1 cells after 1 hr by microbeta counting analysis; assay type: cell-based
T1 sequence (P08908 whole entry): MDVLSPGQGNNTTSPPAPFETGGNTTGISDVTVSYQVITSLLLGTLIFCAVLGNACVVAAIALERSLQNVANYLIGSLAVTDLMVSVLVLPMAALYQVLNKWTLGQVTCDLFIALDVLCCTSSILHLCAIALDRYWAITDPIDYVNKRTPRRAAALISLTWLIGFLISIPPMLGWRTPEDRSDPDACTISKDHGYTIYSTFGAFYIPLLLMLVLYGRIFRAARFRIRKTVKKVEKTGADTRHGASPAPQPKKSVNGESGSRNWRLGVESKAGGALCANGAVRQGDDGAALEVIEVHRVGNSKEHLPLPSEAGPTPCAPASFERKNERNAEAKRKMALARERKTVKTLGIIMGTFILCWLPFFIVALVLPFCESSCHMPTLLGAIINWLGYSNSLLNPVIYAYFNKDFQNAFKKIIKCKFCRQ
Summary of the method: (§1)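 Membranes from stably transfected HEK293 or CHO-K1 cells, homogenized, centrifuged twice at 35,000g, with 15 min at 37 °C in between. Receptor-specific Tris-HCl buffers with MgCl2, plus EDTA, pargyline or ascorbate as applicable. Incubated 1 h at 37 °C (5-HT1A at room temperature), filtered, and bound radioactivity counted.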

[2] = target: T2, 5-hydroxytryptamine receptor 7 (Homo sapiens, UniProt P34969); assay: Displacement of [3H]-5-CT from human 5-HT7b receptor expressed in HEK293 cells after 1 hr by microbeta counting analysis; assay type: cell-based; summary of the method: as §1
[3] = target: T2, 5-hydroxytryptamine receptor 7; assay: Antagonist activity at human 5-HT7b receptor expressed in HEK293 cells assessed as inhibition of 5-CT induced cAMP accumulation after 30 mins by LANCE based TR-FRET assay; assay type: functional, cell-based
Summary of the method: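 Stable 5-HT7 HEK293 cells in DMEM with 10% dialysed FBS and G418, harvested at 90% confluence, washed in warm PBS, and resuspended in HBSS/5 mM HEPES/0.5 mM IBMX/0.1% BSA. Compound incubated with cells for 30 min at room temperature against 5-CT (10 nM). Cells lysed with Eu-cAMP/ULight-anti-cAMP for 1 h at room temperature, then LANCE cAMP read-out. Triplicate at 8 concentrations.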

Mus musculus [4] = assay: Antidepressant-like activity in C57BL/6J mouse assessed as decrease in immobility time at 2.5 mg/kg measured during 6 mins session by tail suspension test; assay type: functional, organism-based
Summary of the method: (§2)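 Male C57BL/6J mice (22–26 g), 7–9 per group. Compound in distilled water, i.p. at 10 ml/kg, 60 min before test. Mice suspended by tail from a strain-gauge hook for 6 min. Struggling episodes, average event force and immobility (force below 0.20 N threshold) recorded automatically. One-way ANOVA with Bonferroni; mean ± SEM.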

[5] = target: Sodium-dependent serotonin transporter (Homo sapiens) (UniProt P31645); assay: Displacement of [3H]imipramine from recombinant human SERT at 1 uM after 60 mins by scintillation counting analysis relative to control
Summary of the method: (§3)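 Transporter and α1-adrenergic binding run externally by Eurofins Cerep using their standard protocols. Reported as % inhibition of control specific binding.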

[6] = target: 5-hydroxytryptamine receptor 6 (Homo sapiens, UniProt P50406); assay: Displacement of [3H]-LSD from human 5-HT6 receptor expressed in HEK293 or CHO-K1 cells after 1 hr by microbeta counting analysis; assay type: cell-based; summary of the method: as §1
Mus musculus [7] = assay: Antidepressant-like activity in C57BL/6J mouse assessed as increase in number of fight episodes at 0.625 to 1.25 mg/kg measured during 6 mins session by tail suspension test; assay type: functional, organism-based; summary of the method: as §2
Mus musculus [8] = assay: Antidepressant-like activity in C57BL/6J mouse assessed as decrease in immobility time at 1.25 mg/kg measured during 6 mins session by tail suspension test; assay type: functional, organism-based; summary of the method: as §2
Mus musculus [9] = assay: Antidepressant-like activity in C57BL/6J mouse assessed as increase in force of fights at 2.5 mg/kg measured during 6 mins session by tail suspension test; assay type: functional, organism-based; summary of the method: as §2
[10] = target: Adrenergic receptor alpha-1 (Homo sapiens) (UniProt P35348+P25100+P35368); assay: Binding affinity to alpha1-adrenergic receptor (unknown origin) at 1 uM relative to control; assay type: protein assay; summary of the method: as §3
Mus musculus [11] = assay: Antidepressant-like activity in Swiss albino mouse assessed as decrease in immobility time at 0.312 mg/kg cotreated with 0.625 mg/kg of escitalopram measured during last 4 mins of 6 mins test by forced swim test relative to control; assay type: functional; parameters: scale not given: the % may be the effect or the level left
Summary of the method: (§4)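 Male Swiss albino mice, 7–10 per group. Test compound (i.p., 60 min pre-test) co-given with reboxetine or bupropion (60 min) or escitalopram (30 min), all in distilled water at 10 ml/kg. Placed in a water cylinder (10 cm water, 23–25 °C) for 6 min; immobility scored over the last 4 min by a blinded observer. Two-way ANOVA with Bonferroni.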

D(2) dopamine receptor = D(2) dopamine receptor (Homo sapiens, UniProt P14416); assay: Displacement of [3H]-Raclopride from human dopamine D2L receptor expressed in HEK293 or CHO-K1 cells after 1 hr by microbeta counting analysis; assay type: cell-based; summary of the method: as §1
[12] = target: 5-hydroxytryptamine receptor 2A (Homo sapiens, UniProt P28223); assay: Displacement of [3H]-Ketanserin from human 5-HT2A receptor expressed in HEK293 or CHO-K1 cells after 1 hr by microbeta counting analysis; assay type: cell-based; summary of the method: as §1
[13] = target: Sodium-dependent noradrenaline transporter (Homo sapiens) (UniProt P23975); assay: Displacement of [3H]nisoxetine from recombinant human NET at 1 uM after 120 mins by scintillation counting analysis relative to control; summary of the method: as §3
[14] = target: Sodium-dependent dopamine transporter (Homo sapiens) (UniProt Q01959); assay: Displacement of [3H]BTCP from recombinant human DAT at 1 uM after 120 mins by scintillation counting analysis relative to control; summary of the method: as §3
Rattus norvegicus = assay: Cognitive enhancement effect in Sprague-Dawley rat memory impairment model assessed as reversal of natural forgetting impairment administered ip 30 mins prior to test measured after 24 hrs by novel object recognition test; assay type: functional, organism-based
Summary of the method: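 Male Sprague–Dawley rats (about 250 g), handled and acclimatized. Habituated to an open field arena (25 lx) for 5 min, 24 h before testing. Two 3-min trials (T1, T2) separated by a 24 h inter-trial interval. Drug given i.p. 30 min before T1. Object exploration video-tracked; discrimination index = (EB−EA)/(EA+EB).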

Mus musculus [15] = assay: Antidepressant-like activity in Swiss albino mouse assessed as decrease in immobility time at 0.312 mg/kg cotreated with 1.25 mg/kg of bupropion measured during last 4 mins of 6 mins test by forced swim test; assay type: functional, organism-based; summary of the method: as §4
Mus musculus [16] = assay: Toxicity in mouse assessed as effect on spontaneous locomotory activity at 0.312 to 2.5 mg/kg, ip administered 60 mins prior to testing measured for 6 mins; assay type: organism-based; settings: in vivo, 0.1 h
Summary of the method: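 Swiss albino or C57BL/6J mice habituated 30 min in activity cages. Ambulation counted from 2–6 min (matching the swim test) or over 6 min (matching the tail suspension test) with an infrared multi-channel activity monitor. Dosing i.p. as for the behavioral tests.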

Mus musculus [17] = assay: Antidepressant-like activity in Swiss albino mouse assessed as decrease in immobility time at 0.625 to 2.5 mg/kg measured during last 4 mins of 6 mins test by forced swim test relative to control; assay type: functional; parameters: scale not given: the % may be the effect or the level left
Summary of the method: (§5)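 Porsolt swim test in male Swiss albino mice (22–26 g), 7–10 per dose, each used once, run 09:00–14:00 by a blinded observer. Drugs in distilled water, i.p. at 10 ml/kg: escitalopram 30 min before test, others 60 min. Immobility scored during the last 4 min of a 6 min swim at 23–25 °C. One-way ANOVA with Bonferroni vs vehicle.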

Mus musculus [18] = assay: Antidepressant-like activity in Swiss albino mouse assessed as decrease in immobility time at 1.25 mg/kg measured during last 4 mins of 6 mins test by forced swim test relative to control; assay type: functional; parameters: scale not given: the % may be the effect or the level left; summary of the method: as §5
Mus musculus [19] = assay: Antidepressant-like activity in Swiss albino mouse assessed as decrease in immobility time at 2.5 mg/kg measured during last 4 mins of 6 mins test by forced swim test relative to control; assay type: functional; parameters: scale not given: the % may be the effect or the level left; summary of the method: as §5
Mus musculus [20] = assay: Antidepressant-like activity in C57BL/6J mouse assessed as increase in average force of fights at 20 mg/kg measured during 6 mins session by tail suspension test; assay type: functional, organism-based
Summary of the method: (§6)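 C57BL/6J male mice (22–26 g), 7–9 per group. Escitalopram in distilled water, i.p. at 10 ml/kg, 30 min before test. Tail suspension on a strain gauge for 6 min, scoring fight force, episode count and immobility below a 0.20 N threshold. One-way ANOVA with Bonferroni.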

Mus musculus [21] = assay: Antidepressant-like activity in Swiss albino mouse assessed as decrease in immobility time at 0.625 mg/kg measured during last 4 mins of 6 mins test by forced swim test; assay type: functional, organism-based; summary of the method: as §5
Mus musculus [22] = assay: Antidepressant-like activity in C57BL/6J mouse assessed as decrease in immobility time at 5 to 20 mg/kg measured during 6 mins session by tail suspension test; assay type: functional, organism-based; summary of the method: as §6

T2 sequence (P34969 whole entry): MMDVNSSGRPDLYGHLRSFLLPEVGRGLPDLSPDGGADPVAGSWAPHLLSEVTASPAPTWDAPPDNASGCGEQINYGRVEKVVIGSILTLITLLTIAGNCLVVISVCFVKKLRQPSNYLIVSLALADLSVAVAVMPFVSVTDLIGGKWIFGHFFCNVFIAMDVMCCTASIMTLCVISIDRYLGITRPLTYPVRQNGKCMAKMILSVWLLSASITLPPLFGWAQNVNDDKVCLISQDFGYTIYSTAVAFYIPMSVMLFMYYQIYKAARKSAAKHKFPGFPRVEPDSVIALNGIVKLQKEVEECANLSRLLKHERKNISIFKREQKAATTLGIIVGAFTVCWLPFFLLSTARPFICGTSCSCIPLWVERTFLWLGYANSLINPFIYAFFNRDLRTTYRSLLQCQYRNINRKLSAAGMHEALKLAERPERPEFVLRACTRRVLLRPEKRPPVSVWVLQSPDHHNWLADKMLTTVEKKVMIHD
Sequence of Sodium-dependent dopamine transporter (Homo sapiens) (Q01959 whole entry): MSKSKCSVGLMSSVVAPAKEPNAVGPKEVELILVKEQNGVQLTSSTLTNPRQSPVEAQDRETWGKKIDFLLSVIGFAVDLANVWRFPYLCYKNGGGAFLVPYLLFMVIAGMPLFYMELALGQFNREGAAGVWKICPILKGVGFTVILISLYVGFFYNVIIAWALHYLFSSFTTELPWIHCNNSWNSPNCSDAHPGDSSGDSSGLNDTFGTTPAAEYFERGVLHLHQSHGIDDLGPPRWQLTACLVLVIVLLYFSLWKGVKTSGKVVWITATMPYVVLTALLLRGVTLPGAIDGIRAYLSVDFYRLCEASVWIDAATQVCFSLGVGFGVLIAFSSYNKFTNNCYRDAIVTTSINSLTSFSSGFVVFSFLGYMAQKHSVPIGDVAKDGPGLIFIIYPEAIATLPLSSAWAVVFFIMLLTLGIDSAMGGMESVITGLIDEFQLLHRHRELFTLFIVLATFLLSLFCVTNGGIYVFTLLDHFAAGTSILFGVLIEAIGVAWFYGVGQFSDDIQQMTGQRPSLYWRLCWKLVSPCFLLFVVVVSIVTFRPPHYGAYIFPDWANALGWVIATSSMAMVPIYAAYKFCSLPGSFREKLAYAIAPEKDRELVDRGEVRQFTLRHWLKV
Sequence of 5-hydroxytryptamine receptor 2A (P28223 whole entry): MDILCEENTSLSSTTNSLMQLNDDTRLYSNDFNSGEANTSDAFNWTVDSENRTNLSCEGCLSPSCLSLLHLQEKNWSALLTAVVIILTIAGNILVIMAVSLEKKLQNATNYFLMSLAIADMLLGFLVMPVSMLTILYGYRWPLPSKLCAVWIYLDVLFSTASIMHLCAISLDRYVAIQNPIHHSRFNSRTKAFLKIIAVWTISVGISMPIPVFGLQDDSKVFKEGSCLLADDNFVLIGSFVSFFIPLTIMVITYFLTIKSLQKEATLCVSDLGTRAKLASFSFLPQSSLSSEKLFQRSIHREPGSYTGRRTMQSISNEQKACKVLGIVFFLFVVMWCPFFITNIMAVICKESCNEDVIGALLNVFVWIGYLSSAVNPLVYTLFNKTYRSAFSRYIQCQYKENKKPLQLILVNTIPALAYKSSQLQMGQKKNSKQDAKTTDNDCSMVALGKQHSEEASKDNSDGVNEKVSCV
Sequence of 5-hydroxytryptamine receptor 6 (P50406 whole entry): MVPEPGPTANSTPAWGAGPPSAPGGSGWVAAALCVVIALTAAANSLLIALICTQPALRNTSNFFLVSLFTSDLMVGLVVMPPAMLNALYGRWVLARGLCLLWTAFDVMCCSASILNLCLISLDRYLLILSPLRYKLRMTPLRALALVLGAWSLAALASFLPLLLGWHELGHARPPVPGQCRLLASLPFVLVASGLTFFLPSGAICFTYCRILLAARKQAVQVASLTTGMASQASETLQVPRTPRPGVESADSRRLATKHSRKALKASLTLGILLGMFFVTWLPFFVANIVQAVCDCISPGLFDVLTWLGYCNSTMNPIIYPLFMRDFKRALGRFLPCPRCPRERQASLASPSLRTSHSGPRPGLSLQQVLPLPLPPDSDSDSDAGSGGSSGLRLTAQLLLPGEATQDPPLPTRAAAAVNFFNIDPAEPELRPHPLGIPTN
Sequence of D(2) dopamine receptor (P14416 whole entry): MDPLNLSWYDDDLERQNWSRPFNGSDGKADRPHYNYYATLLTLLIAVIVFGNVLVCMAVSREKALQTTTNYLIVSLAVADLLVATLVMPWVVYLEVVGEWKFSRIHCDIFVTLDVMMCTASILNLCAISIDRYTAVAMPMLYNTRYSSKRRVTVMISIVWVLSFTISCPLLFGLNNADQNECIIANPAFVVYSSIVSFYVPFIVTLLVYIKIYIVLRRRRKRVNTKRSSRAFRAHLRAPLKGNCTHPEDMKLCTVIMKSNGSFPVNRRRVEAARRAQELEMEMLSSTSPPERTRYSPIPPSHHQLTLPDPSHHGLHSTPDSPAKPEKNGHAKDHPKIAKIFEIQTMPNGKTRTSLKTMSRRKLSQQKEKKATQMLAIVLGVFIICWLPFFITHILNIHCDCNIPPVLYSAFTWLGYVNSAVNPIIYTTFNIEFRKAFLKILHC
Sequence of Sodium-dependent serotonin transporter (Homo sapiens) (P31645 whole entry, looked up): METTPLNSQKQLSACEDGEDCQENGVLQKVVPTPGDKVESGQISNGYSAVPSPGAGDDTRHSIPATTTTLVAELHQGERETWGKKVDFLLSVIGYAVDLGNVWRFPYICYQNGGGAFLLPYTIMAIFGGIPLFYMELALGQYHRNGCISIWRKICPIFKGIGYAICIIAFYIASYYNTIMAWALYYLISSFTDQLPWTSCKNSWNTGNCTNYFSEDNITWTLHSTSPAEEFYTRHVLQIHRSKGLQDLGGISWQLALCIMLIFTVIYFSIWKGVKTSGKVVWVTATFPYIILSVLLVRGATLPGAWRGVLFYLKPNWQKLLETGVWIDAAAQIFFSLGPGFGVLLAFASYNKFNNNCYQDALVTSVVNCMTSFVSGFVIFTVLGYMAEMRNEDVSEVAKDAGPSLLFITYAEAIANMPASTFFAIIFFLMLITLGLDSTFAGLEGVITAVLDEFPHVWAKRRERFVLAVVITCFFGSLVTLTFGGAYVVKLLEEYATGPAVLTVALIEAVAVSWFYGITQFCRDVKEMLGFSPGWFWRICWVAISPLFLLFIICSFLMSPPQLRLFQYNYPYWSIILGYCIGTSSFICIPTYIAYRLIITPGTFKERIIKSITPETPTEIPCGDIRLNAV
Sequence of Sodium-dependent noradrenaline transporter (Homo sapiens) (P23975 whole entry): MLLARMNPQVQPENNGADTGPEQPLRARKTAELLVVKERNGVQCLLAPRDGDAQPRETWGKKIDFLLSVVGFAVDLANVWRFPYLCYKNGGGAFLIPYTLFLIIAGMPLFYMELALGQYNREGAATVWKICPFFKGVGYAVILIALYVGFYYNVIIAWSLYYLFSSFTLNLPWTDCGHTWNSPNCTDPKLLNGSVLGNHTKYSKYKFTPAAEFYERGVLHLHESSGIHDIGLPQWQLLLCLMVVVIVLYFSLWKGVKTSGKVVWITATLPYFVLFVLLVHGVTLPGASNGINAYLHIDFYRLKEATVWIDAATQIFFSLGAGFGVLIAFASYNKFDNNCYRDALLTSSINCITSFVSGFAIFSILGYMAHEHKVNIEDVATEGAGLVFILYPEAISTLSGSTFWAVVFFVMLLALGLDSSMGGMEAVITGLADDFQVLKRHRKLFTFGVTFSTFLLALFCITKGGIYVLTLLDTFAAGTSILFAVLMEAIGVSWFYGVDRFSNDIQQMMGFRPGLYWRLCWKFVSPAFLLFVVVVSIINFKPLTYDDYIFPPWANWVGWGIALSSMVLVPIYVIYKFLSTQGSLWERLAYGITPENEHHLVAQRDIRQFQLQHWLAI

Ratio Ki (Homo sapiens): 32
Ki [1]: 1840 nM
Ki [2]: 58 nM
SMILES: O=S(=O)(NC1CCN(CCCOc2ccccc2-c2ccccc2)CC1)c1ccc(F)cc1

Ratio Ki (Homo sapiens): 4
Ki [1]: 742 nM
Ki [2]: 213 nM
SMILES: CC(C)c1ccccc1OCC(O)CN1CCC(NS(=O)(=O)c2cccc(F)c2)CC1 (stereo not given)

Ratio Ki (Homo sapiens): 5
Ki [1]: 506 nM
Ki [2]: 104 nM
SMILES: CC(C)c1ccccc1OCC(O)CN1CCC(NS(=O)(=O)c2ccc(F)cc2)CC1 (stereo not given)

Kb [3]: 25 nM
Activity [5]: < 40%
Ki [6]: 295 nM
Activity [10]: < 10%
Ki (D(2) dopamine receptor): 343 nM
Ki [12]: 2110 nM
Activity [13]: < 40%
Ratio Ki (Homo sapiens): 40
Ki [1]: 1330 nM
Ki [2]: 33 nM
Activity [14]: < 40%
SMILES: O=S(=O)(NC1CCN(CC(O)COc2ccccc2-c2ccccc2)CC1)c1cccc(Cl)c1 (stereo not given)
Activity (Mus musculus [4]): Active
Activity (Mus musculus [7]): Active
Activity (Mus musculus [8]): Active
Activity (Mus musculus [9]): Active
Activity (Mus musculus [11]): 25.4%
Activity (Rattus norvegicus): Dose-dependent effect
Activity (Mus musculus [15]): Active
Activity (Mus musculus [16]): Non-Toxic
Activity (Mus musculus [17]): 28 - 46%

Ratio Ki (Homo sapiens): 22
Ki [1]: 1320 nM
Ki [2]: 59 nM
SMILES: O=S(=O)(NC1CCN(CC(O)COc2ccccc2-c2ccccc2)CC1)c1ccc(F)cc1 (stereo not given)

SMILES: CN(C)CCC[C@@]1(c2ccc(F)cc2)OCc2cc(C#N)ccc21 [ESCITALOPRAM]
Activity (Mus musculus [18]): 27%
Activity (Mus musculus [19]): 34%
Activity (Mus musculus [20]): Active
Activity (Mus musculus [21]): inactive
Activity (Mus musculus [22]): Active

Ratio Ki (Homo sapiens): 16
Ki [1]: 1170 nM
Ki [2]: 74 nM
SMILES: CC(C)c1ccccc1OCC(C)N1CCC(NS(=O)(=O)c2ccc(F)cc2)CC1 (stereo not given)
